Results: ChEMBL document CHEMBL1124255, “7-substituted 5-amino-1-cyclopropyl-6,8-difluoro-1,4-dihydro-4-oxo-3- quinolinecarboxylic acids: synthesis and biological activity of a new class of quinolone antibacterials” (J Med Chem, 1988)
Converted amounts (≈) assume the structure as drawn.

Tests used:
Streptococcus pneumoniae = assay: Antibacterial activity against Streptococcus pneumoniae SV-1; format: functional
Outline: (§1)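 Minimum inhibitory concentration measured by standard microtitration, run as part of a panel of 11 bacterial organisms.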

Escherichia coli [1] = assay: Antibacterial activity against Escherichia coli H560; format: functional; outline: as §1
Pseudomonas aeruginosa = assay: Antibacterial activity against Pseudomonas aeruginosa UI-18; format: functional; outline: as §1
Staphylococcus aureus [2] = assay: Antibacterial activity against Staphylococcus aureus UC76; format: functional; outline: as §1
Providencia rettgeri = assay: Antibacterial activity against Providencia rettgeri M1771; format: functional; outline: as §1
Klebsiella pneumoniae = assay: Antibacterial activity against Klebsiella pneumoniae MGH-2; format: functional; outline: as §1
Streptococcus pyogenes = assay: Antibacterial activity against Streptococcus pyogenes C203; format: functional; outline: as §1
Enterococcus faecalis = assay: Antibacterial activity against Streptococcus faecalis MGH-2; format: functional; outline: as §1
Escherichia coli [3] = assay: Antibacterial activity against Escherichia coli Vogel; format: functional; outline: as §1
DNA gyrase = DNA gyrase (Escherichia coli, UniProt P0AES4+P0AES6); assay: 50% inhibitory concentration against DNA-gyrase; format: protein-complex assay
Staphylococcus aureus [4] = assay: Antibacterial activity against Staphylococcus aureus H-228; format: functional; outline: as §1
Enterobacter cloacae = assay: Antibacterial activity against Enterobacter cloacae MA2646; format: functional
Escherichia coli [5] = assay: Median protective dose against Escherichia coli, determined in acute, lethal systemic infection in female charles river CD-1 mice (po); format: functional; details: Escherichia coli, po; read-out: PD50
Outline: (§2)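 Female Charles River CD-1 mice (18-22 g) were challenged intraperitoneally with about 100 median lethal doses in 0.5 mL 5% hog gastric mucin. Single compound doses in a twofold rising series were given in 0.5 mL at the time of challenge: sc as aqueous solution, po by gavage in 5% gum acacia. Groups of eight mice were used per dose. PD50 was estimated from survival percentages by log probit.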

Escherichia coli [6] = assay: Median protective dose against Escherichia coli, determined in acute, lethal systemic infection in female charles river CD-1 mice (sc); format: functional; details: read-out: PD50; outline: as §2

SMILES	MIC (Streptococcus pneumoniae)	MIC (Escherichia coli [1])	MIC (Pseudomonas aeruginosa)	MIC (Staphylococcus aureus [2])	MIC (Providencia rettgeri)	MIC (Klebsiella pneumoniae)	MIC (Streptococcus pyogenes)	MIC (Enterococcus faecalis)	MIC (Escherichia coli [3])	IC50 (DNA gyrase)	MIC (Staphylococcus aureus [4])	MIC (Enterobacter cloacae)	ED50 (Escherichia coli [5])	ED50 (Escherichia coli [6])
CCNCC1CCN(c2c(F)c(NC(C)=O)c3c(=O)c(C(=O)O)cn(C4CC4)c3c2F)C1 (configuration not stated)	6.3 µg/mL (≈ 14 µM)	12.5 µg/mL (≈ 27.9 µM)	> 25 µg/mL	3.1 µg/mL (≈ 6.91 µM)	> 25 µg/mL	> 25 µg/mL	12.5 µg/mL (≈ 27.9 µM)	12.5 µg/mL (≈ 27.9 µM)	> 25 µg/mL	> 223 µM	12.5 µg/mL (≈ 27.9 µM)	> 25 µg/mL		
CCNCC1CCN(c2c(F)c(NC)c3c(=O)c(C(=O)O)cn(C4CC4)c3c2F)C1 (configuration not stated)	0.025 µg/mL (≈ 0.0595 µM)	0.05 µg/mL (≈ 0.119 µM)	3.1 µg/mL (≈ 7.37 µM)	0.025 µg/mL (≈ 0.0595 µM)	1.6 µg/mL (≈ 3.81 µM)	0.4 µg/mL (≈ 0.951 µM)	0.1 µg/mL (≈ 0.238 µM)	0.1 µg/mL (≈ 0.238 µM)	0.2 µg/mL (≈ 0.476 µM)	32.8 µM	0.025 µg/mL (≈ 0.0595 µM)	0.4 µg/mL (≈ 0.951 µM)	11 mg/kg	5 mg/kg
CC(=O)Nc1c(F)c(N2CCNCC2)c(F)c2c1c(=O)c(C(=O)O)cn2C1CC1	> 25 µg/mL	> 25 µg/mL	> 25 µg/mL	> 25 µg/mL	> 25 µg/mL	> 25 µg/mL	> 25 µg/mL	> 25 µg/mL	> 25 µg/mL	> 246 µM	> 25 µg/mL	> 25 µg/mL		
CN1CCN(c2c(F)c(N(C)C)c3c(=O)c(C(=O)O)cn(C4CC4)c3c2F)CC1	> 25 µg/mL	> 25 µg/mL	> 25 µg/mL	> 25 µg/mL	> 25 µg/mL	> 25 µg/mL	> 25 µg/mL	> 25 µg/mL	> 25 µg/mL	> 492 µM	> 25 µg/mL	> 25 µg/mL		
CN1CCN(c2c(F)c(N)c3c(=O)c(C(=O)O)cn(C4CC4)c3c2F)CC1	0.2 µg/mL (≈ 0.529 µM)	0.003 µg/mL (≈ 0.00793 µM)	0.1 µg/mL (≈ 0.264 µM)	0.025 µg/mL (≈ 0.0661 µM)	0.05 µg/mL (≈ 0.132 µM)	0.013 µg/mL (≈ 0.0344 µM)	0.4 µg/mL (≈ 1.06 µM)	0.1 µg/mL (≈ 0.264 µM)	0.013 µg/mL (≈ 0.0344 µM)	7.4 µM	0.05 µg/mL (≈ 0.132 µM)	0.013 µg/mL (≈ 0.0344 µM)	2.2 mg/kg	1.1 mg/kg
O=C(O)c1cn(C2CC2)c2cc(N3CCNCC3)c(F)cc2c1=O [CIPROFLOXACIN]	1.6 µg/mL (≈ 4.83 µM)	0.025 µg/mL (≈ 0.0754 µM)	0.4 µg/mL (≈ 1.21 µM)	0.2 µg/mL (≈ 0.604 µM)	0.1 µg/mL (≈ 0.302 µM)	0.1 µg/mL (≈ 0.302 µM)	0.8 µg/mL (≈ 2.41 µM)	0.8 µg/mL (≈ 2.41 µM)			3.1 µg/mL (≈ 9.36 µM)		1.2 mg/kg	0.3 mg/kg
CC1COc2c(N3CCN(C)CC3)c(F)cc3c(=O)c(C(=O)O)cn1c23 (configuration not stated) [OFLOXACIN]	0.8 µg/mL (≈ 2.21 µM)	0.1 µg/mL (≈ 0.277 µM)	0.4 µg/mL (≈ 1.11 µM)	0.1 µg/mL (≈ 0.277 µM)	0.1 µg/mL (≈ 0.277 µM)	0.1 µg/mL (≈ 0.277 µM)	0.8 µg/mL (≈ 2.21 µM)	0.8 µg/mL (≈ 2.21 µM)	0.1 µg/mL (≈ 0.277 µM)		0.4 µg/mL (≈ 1.11 µM)	0.1 µg/mL (≈ 0.277 µM)	2 mg/kg	0.8 mg/kg
CCNCC1CCN(c2c(F)cc3c(=O)c(C(=O)O)cn(C4CC4)c3c2F)C1 (configuration not stated) [PD-117558]	0.025 µg/mL (≈ 0.0639 µM)	0.025 µg/mL (≈ 0.0639 µM)	0.4 µg/mL (≈ 1.02 µM)	0.006 µg/mL (≈ 0.0153 µM)	0.2 µg/mL (≈ 0.511 µM)	0.1 µg/mL (≈ 0.255 µM)	0.025 µg/mL (≈ 0.0639 µM)	0.025 µg/mL (≈ 0.0639 µM)	0.05 µg/mL (≈ 0.128 µM)	3.58 µM	0.05 µg/mL (≈ 0.128 µM)	0.2 µg/mL (≈ 0.511 µM)	4.2 mg/kg	1 mg/kg
